In ChEMBL document CHEMBL3596157, “Heteroaromatic analogs of the resveratrol analog DMU-212 as potent anti-cancer agents” (2015):

Columns and labels:
Assay type in all cases: functional
NCI-H226 = assay: Growth inhibition of human NCI-H226 cells after 48 hrs by SRB assay; details: NCI-H226, 48 h
Procedure, shortened: (§1)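 NCI-60 panel screen. Cells exposed for 48 h to five concentrations (10−4, 10−5, 10−6, 10−7 and 10−8 M). Sulforhodamine B optical density is read just before compound addition (time zero) and after 48 h, for both treated and vehicle-control wells. Percent growth is calculated against control. GI50 is the concentration giving a 50% reduction in net cell growth relative to cell numbers on day 0.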

UACC-257 = assay: Growth inhibition of human UACC257 cells after 48 hrs by SRB assay; details: UACC-257, 48 h
Procedure, shortened: (§2)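 NCI-60 panel cells; preliminary single-dose screen at 10−5 M, then five-dose testing at 10−4 to 10−8 M (tenfold steps) with 48 h exposure. SRB-stained optical density read before compound addition (time zero), after 48 h with compound, and with vehicle control. Percent growth is calculated against control. GI50 is the concentration giving 50% reduction in net growth relative to day-0 cell number.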

OVCAR-4 = assay: Growth inhibition of human OVCAR4 cells after 48 hrs by SRB assay; details: OVCAR-4, 48 h; procedure, shortened: as §1
SK-MEL-28 = assay: Growth inhibition of human SK-MEL-28 cells after 48 hrs by SRB assay; details: SK-MEL-28, 48 h; procedure, shortened: as §1
NCI-H23 = assay: Growth inhibition of human NCI-H23 cells after 48 hrs by SRB assay; details: NCI-H23, 48 h; procedure, shortened: as §1
PC-3 = assay: Growth inhibition of human PC3 cells after 48 hrs by SRB assay; details: PC-3, 48 h; procedure, shortened: as §1
SF-268 = assay: Growth inhibition of human SF268 cells after 48 hrs by SRB assay; details: SF-268, 48 h; procedure, shortened: as §1
[1] = Growth inhibition of human LOXIMVI cells after 48 hrs by SRB assay; details: LOX IMVI; procedure, shortened: as §1
MDA-MB-435 = assay: Growth inhibition of human MDA-MB-435 cells after 48 hrs by SRB assay; details: MDA-MB-435, 48 h; procedure, shortened: as §1
OVCAR-3 = assay: Growth inhibition of human OVCAR3 cells after 48 hrs by SRB assay; details: OVCAR-3, 48 h; procedure, shortened: as §1
M14 = assay: Growth inhibition of human M14 cells after 48 hrs by SRB assay; details: M14, 48 h; procedure, shortened: as §1
SW-620 = assay: Growth inhibition of human SW620 cells after 48 hrs by SRB assay; details: SW-620, 48 h; procedure, shortened: as §2
NCI-H322M = assay: Growth inhibition of human NCI-H322M cells after 48 hrs by SRB assay; procedure, shortened: as §1
A498 = assay: Growth inhibition of human A498 cells after 48 hrs by SRB assay; details: A498, 48 h; procedure, shortened: as §1
SK-MEL-2 = assay: Growth inhibition of human SK-MEL-2 cells after 48 hrs by SRB assay; details: SK-MEL-2, 48 h; procedure, shortened: as §1
[2] = Growth inhibition of human RPMI8226 cells after 48 hrs by SRB assay; details: RPMI-8226, 48 h; procedure, shortened: as §1
SNB-75 = assay: Growth inhibition of human SNB75 cells after 48 hrs by SRB assay; details: SNB-75, 48 h; procedure, shortened: as §2
UACC-62 = assay: Growth inhibition of human UACC62 cells after 48 hrs by SRB assay; details: UACC-62, 48 h; procedure, shortened: as §2
UO-31 = assay: Growth inhibition of human UO31 cells after 48 hrs by SRB assay; details: UO-31, 48 h; procedure, shortened: as §2
A549 = assay: Growth inhibition of human A549/ATCC cells after 48 hrs by SRB assay; details: A549, 48 h; procedure, shortened: as §1
SK-MEL-5 = assay: Growth inhibition of human SK-MEL-5 cells after 48 hrs by SRB assay; details: SK-MEL-5, 48 h; procedure, shortened: as §1
SR = assay: Growth inhibition of human SR cells after 48 hrs by SRB assay; procedure, shortened: as §2
CCRF-CEM = assay: Growth inhibition of human CCRF-CEM cells after 48 hrs by SRB assay; procedure, shortened: as §1
U-251 = assay: Growth inhibition of human U251 cells after 48 hrs by SRB assay; details: U-251, 48 h; procedure, shortened: as §2
[3] = Growth inhibition of human MOLT4 cells after 48 hrs by SRB assay; details: MOLT-4, 48 h; procedure, shortened: as §1
TK-10 = assay: Growth inhibition of human TK10 cells after 48 hrs by SRB assay; details: TK-10, 48 h; procedure, shortened: as §2
[4] = Growth inhibition of human HCC2998 cells after 48 hrs by SRB assay; details: HCC 2998, 48 h; procedure, shortened: as §1
[5] = Growth inhibition of human HOP92 cells after 48 hrs by SRB assay; details: HOP-92, 48 h; procedure, shortened: as §1
MDA-MB-231 = assay: Growth inhibition of human MDA-MB-231/ATCC cells after 48 hrs by SRB assay; details: MDA-MB-231, 48 h; procedure, shortened: as §1
[6] = Growth inhibition of human SF539 cells after 48 hrs by SRB assay; details: SF-539, 48 h; procedure, shortened: as §1
MCF7 = assay: Growth inhibition of human MCF7 cells after 48 hrs by SRB assay; details: MCF7, 48 h; procedure, shortened: as §1
HOP-62 = assay: Growth inhibition of human HOP62 cells after 48 hrs by SRB assay; details: HOP-62, 48 h; procedure, shortened: as §1
K562 = assay: Growth inhibition of human K562 cells after 48 hrs by SRB assay; details: K562, 48 h; procedure, shortened: as §1
NCI-H522 = assay: Growth inhibition of human NCI-H522 cells after 48 hrs by SRB assay; details: NCI-H522, 48 h; procedure, shortened: as §1
SK-OV-3 = assay: Growth inhibition of human SKOV3 cells after 48 hrs by SRB assay; details: SK-OV-3, 48 h; procedure, shortened: as §1
IGROV-1 = assay: Growth inhibition of human IGROV1 cells after 48 hrs by SRB assay; details: IGROV-1, 48 h; procedure, shortened: as §1
[7] = Growth inhibition of human RXF393 cells after 48 hrs by SRB assay; details: RXF 393, 48 h; procedure, shortened: as §1
HCT-15 = assay: Growth inhibition of human HCT15 cells after 48 hrs by SRB assay; details: HCT-15, 48 h; procedure, shortened: as §1
ACHN = assay: Growth inhibition of human ACHN cells after 48 hrs by SRB assay; procedure, shortened: as §1
[8] = Growth inhibition of human NCI-ADR-RES cells after 48 hrs by SRB assay; procedure, shortened: as §1
HCT-116 = assay: Growth inhibition of human HCT116 cells after 48 hrs by SRB assay; details: HCT-116, 48 h; procedure, shortened: as §1
OVCAR-5 = assay: Growth inhibition of human OVCAR5 cells after 48 hrs by SRB assay; details: OVCAR-5, 48 h; procedure, shortened: as §1
786-0 = assay: Growth inhibition of human 786-0 cells after 48 hrs by SRB assay; details: 786-0, 48 h; procedure, shortened: as §1
SN12C = assay: Growth inhibition of human SN12C cells after 48 hrs by SRB assay; procedure, shortened: as §1
KM12 = assay: Growth inhibition of human KM12 cells after 48 hrs by SRB assay; details: KM12, 48 h; procedure, shortened: as §1
[9] = Growth inhibition of human BT549 cells after 48 hrs by SRB assay; details: BT-549, 48 h; procedure, shortened: as §1
[10] = Growth inhibition of human Hs578T cells after 48 hrs by SRB assay; details: Hs-578T; procedure, shortened: as §1
[11] = Growth inhibition of human EKVX cells after 48 hrs by SRB assay; procedure, shortened: as §1
DU-145 = assay: Growth inhibition of human DU145 cells after 48 hrs by SRB assay; details: DU-145, 48 h; procedure, shortened: as §1
HT-29 = assay: Growth inhibition of human HT-29 cells after 48 hrs by SRB assay; details: HT-29, 48 h; procedure, shortened: as §1
CAKI-1 = assay: Growth inhibition of human Caki1 cells after 48 hrs by SRB assay; details: CAKI-1, 48 h; procedure, shortened: as §1
Malme-3M = assay: Growth inhibition of human MALME-3M cells after 48 hrs by SRB assay; procedure, shortened: as §1
[12] = Growth inhibition of human SF295 cells after 48 hrs by SRB assay; details: SF-295, 48 h; procedure, shortened: as §1
SNB-19 = assay: Growth inhibition of human SNB19 cells after 48 hrs by SRB assay; details: SNB-19, 48 h; procedure, shortened: as §1
NCI-H460 = assay: Growth inhibition of human NCI-H460 cells after 48 hrs by SRB assay; details: NCI-H460, 48 h; procedure, shortened: as §1
OVCAR-8 = assay: Growth inhibition of human OVCAR8 cells after 48 hrs by SRB assay; details: OVCAR-8, 48 h; procedure, shortened: as §1
[13] = Growth inhibition of human COLO205 cells after 48 hrs by SRB assay; details: COLO 205, 48 h; procedure, shortened: as §1

- GI50 (NCI-H226): 0.442 µM
- GI50 (OVCAR-4): 0.553 µM
- GI50 (SK-MEL-28): 0.346 µM
- GI50 (NCI-H23): 0.324 µM
- GI50 (PC-3): 0.276 µM
- GI50 (MDA-MB-435): 0.036 µM
- GI50 (OVCAR-3): 0.224 µM
- GI50 (SW-620): 0.293 µM
- GI50 (NCI-H322M): 0.649 µM
- GI50 (SK-MEL-2): 0.323 µM
- GI50 (A549): 0.31 µM
- GI50 (SK-MEL-5): 0.267 µM
- GI50 (CCRF-CEM): 0.262 µM
- GI50 (U-251): 0.338 µM
- GI50 (MDA-MB-231): 0.45 µM
- GI50 (MCF7): 0.285 µM
- GI50 (K562): 0.088 µM
- GI50 (NCI-H522): 0.153 µM
- GI50 (SK-OV-3): 0.263 µM
- GI50 (HCT-15): 0.328 µM
- GI50 (ACHN): 0.81 µM
- GI50 (HCT-116): 0.246 µM
- GI50 (OVCAR-5): 0.547 µM
- GI50 (786-0): 0.445 µM
- GI50 (DU-145): 0.402 µM
- GI50 (HT-29): 0.234 µM
- GI50 (NCI-H460): 0.351 µM
- GI50 (OVCAR-8): 0.352 µM
SMILES: COc1cc(/C=C/c2cc3ccccc3s2)cc(OC)c1OC
- GI50 (UACC-257): 0.52 µM
- GI50 (SF-268): 0.985 µM
- GI50 [1]: 0.382 µM
- GI50 (M14): 0.169 µM
- GI50 (A498): 0.213 µM
- GI50 [2]: 0.268 µM
- GI50 (SNB-75): 0.19 µM
- GI50 (UACC-62): 0.185 µM
- GI50 (UO-31): 0.513 µM
- GI50 (SR): 0.12 µM
- GI50 [3]: 0.424 µM
- GI50 (TK-10): 0.566 µM
- GI50 [4]: 0.307 µM
- GI50 [5]: 0.322 µM
- GI50 [6]: 0.299 µM
- GI50 (HOP-62): 0.42 µM
- GI50 (IGROV-1): 0.52 µM
- GI50 [7]: 0.168 µM
- GI50 [8]: 0.07 µM
- GI50 (SN12C): 0.666 µM
- GI50 (KM12): 0.213 µM
- GI50 [9]: 0.326 µM
- GI50 [10]: 0.275 µM
- GI50 [11]: 10.3 µM
- GI50 (CAKI-1): 4.35 µM
- GI50 (Malme-3M): 0.826 µM
- GI50 [12]: 0.442 µM
- GI50 (SNB-19): 0.362 µM
- GI50 [13]: 0.209 µM
